By MIC50 is commonly meant an inhibitory concentration at the 50% level, which refers to growth in some studies and to a panel of isolates in others.

In brackets after ≈: the same amount, converted by molar mass. Activity calls are given as the source filed them. The rule behind the calls is not given here.

Among the data in ChEMBL document CHEMBL6177924, “Synthesis and antifungal evaluation of new azole derivatives containing 1,2,3-triazole” (RSC Med Chem, 2025) are MIC50 and Activity values, retold here.

In data set [1] the test system is Candida albicans. The experiment in a line: Antifungal activity against drug sensitive Candida albicans SC5314 assessed as inhibition of fungal growth incubated for 24 hrs by CLSI protocol based microdilution method. Type of data set: functional. A digest of the protocol:
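Broth microdilution of log-phase C. albicans at 1×10^5 CFU/mL in Sabouraud liquid medium (SDB). Compounds serially diluted 5-fold to final 200-0.064 µg/mL, DMSO below 0.1%. Triplicate wells, 200 µL final volume, with growth, blank and fluconazole controls. Incubated 24 h at 30 °C, OD read at 630 nm; experiment repeated three times.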

Data set [2] has as its system Candida albicans. The data set can be described thus: Antifungal activity against drug resistant Candida albicans SC5314-FR assessed as inhibition of fungal growth incubated for 24 hrs by CLSI protocol based microdilution method. Type of data set: functional. A digest of the protocol:
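Fluconazole-resistant strain derived from SC5314 by fluconazole exposure. Log-phase cells at 1×10^5 CFU/mL in SDB. Drug fivefold serial dilutions, 200–0.064 µg/mL final, DMSO <0.1%, triplicate wells, 200 µL. Incubated 30 °C for 24 h and read at OD630. Growth, blank and fluconazole controls included. Run three times.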

In data set [3] the test system is Candida albicans. The data set can be described thus: Antifungal activity against Candida albicans SC5314 assessed as inhibition of fungal growth measured up to 48 hrs by time-killing curve analysis. In kind it is functional, organism-based. The method in brief: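 Log-phase cells at 1×10^5 CFU/mL in SDB, 10 mL per group. Drug at 0.27, 0.53 or 1.06 µg/mL, plus fluconazole and untreated controls. Shaken 150 r/min at 30 °C. Samples taken at 0, 4, 8, 12, 24, 36 and 48 h and read at A630, triplicate wells. Absorbance plotted against time.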

For data set [4], the system named is Candida albicans. The data set can be described thus: Antifungal activity against Candida albicans assessed as inhibition of mycelia formation measured after 4 to 8 hrs by inverted microscopic analysis. Type of data set: functional, organism-based. Particulars: time 4-8 hrs. A digest of the protocol: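 Hyphae induced in SD + 10% FBS or in Spider medium, log-phase cells at 1×10^5 CFU/mL. Drug at 0.27, 0.53 or 1.06 µg/mL, with fluconazole and drug-free controls, 1 mL per well in 24-well plates, triplicate. […], and mycelium formation viewed and photographed by inverted microscope at 4 and 8 h.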

The subject of data set [5] is Cell membrane. The experiment in a line: Induction of cell membrane permeability in Candida albicans assessed as increase in red fluorescence incubated for 16 to 24 hrs by PI staining based fluorescence microscopic analysis. Type of data set: subcellular. Particulars: time 16-24 hrs. A digest of the protocol: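 C. albicans at 1×10^5 CFU/mL in SDB grown with drug (0.27, 0.53, 1.06 µg/mL), fluconazole or no drug at 30 °C, 150 r/min, for 16-24 h. Cells washed and resuspended in PBS at 2×10^6 CFU/mL. Stained with propidium iodide (final 5 µg/mL) 30 min at room temperature in the dark, then washed. Imaged by fluorescence microscopy and fluorescence intensity measured.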

The subject of data set [6] is Candida albicans. The experiment in a line: Antibiofilm activity in Candida albicans SC5314 assessed as decrease in number of mycelia measured after 24 hrs by inverted microscopic analysis. Type of data set: functional, organism-based. The method in brief: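 Log-phase cells at 1×10^5 CFU/mL in RPMI1640 + 10% FBS allowed to adhere 90 min at 30 °C in 24-well plates. Excess medium removed, then 1 mL medium with or without drug (0.27, 0.53, 1.06 µg/mL; fluconazole group) added for 24 h at 30 °C. Crystal violet stain 30 min, PBS washes ×3, biofilm viewed by inverted microscope.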

Data set [7] deals with Cell membrane. The experiment in a line: Induction of cell membrane permeability in Candida albicans assessed as increase in fluorescence intensity by multifunctional enzymatic assay. Type of data set: subcellular.
Data set [8] relates to Candida albicans. The data set can be described thus: Induction of morphological changes in Candida albicans assessed as normal cell wall appearance incubated for 16 to 24 hrs by transmission electron microscopic analysis. Type of data set: functional, organism-based. Particulars: time 16-24 hrs. A digest of the protocol: (§1)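 Cells at 5×10^5 CFU/mL in SDB with drug (0.27, 0.53, 1.06 µg/mL), fluconazole or no drug. Shaken 150 r/min at 30 °C for 16–24 h, pelleted and PBS-washed. Fixed in 3% paraformaldehyde/2.5% glutaraldehyde at 4 °C, post-fixed in 1% OsO4, acetone-dehydrated and Epon-812 embedded. 60–90 nm sections stained with uranyl acetate and lead citrate, imaged by TEM.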

In data set [9] the test system is Candida albicans. The data set can be described thus: Induction of morphological changes in Candida albicans assessed as blurred spacing between cell wall and cell membrane incubated for 16 to 24 hrs by transmission electron microscopic analysis. In kind it is functional, organism-based. Particulars: time 16-24 hrs. A digest of the protocol:
as §1

The test system of data set [10] is Candida albicans. The data set can be described thus: Induction of morphological changes in Candida albicans assessed as loose distribution of cytoplasm incubated for 16 to 24 hrs by transmission electron microscopic analysis. In kind it is functional, organism-based. Particulars: time 16-24 hrs. The method in brief: as §1
The subject of data set [11] is Candida albicans. The experiment in a line: Induction of morphological changes in Candida albicans assessed as absence of intracellular substance incubated for 16 to 24 hrs by transmission electron microscopic analysis. Type of data set: functional, organism-based. Particulars: time 16-24 hrs. A digest of the protocol:
as §1

For another data set, the system named is 16HBE14o-. The data set can be described thus: Cytotoxicity against human 16HBE14o- cells assessed as reduction in cell viability 0.032 to 100 microg/ml incubated for 48 hrs by CCK8 assay. Type of data set: toxicity, cell-based. The following applies: dose 0.032-100 µg/ml. The method in brief: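 16HBE cells seeded in RPMI1640 + 10% FBS + 1% antibiotics and attached 24 h at 37 °C. Medium replaced with drug in fivefold dilutions from 100 µg/mL, with fluconazole, growth and blank controls. Incubated 48 h, then CCK8 reagent added and plates incubated for viability read-out.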
(In general: Tetrazolium assays rely on reduction of a dye to a coloured formazan, in cell work by metabolically active cells.)

Consider `Clc1ccc(C(Cn2ccnc2)OCc2cn(Cc3ccc(Br)cc3)nn2)c(Cl)c1` (stereo unspecified), for which the MIC50 with Candida albicans [1] was found to be 1.33 µg/mL (≈ 2.62 µM); in the data set on Candida albicans [2], 9.03 µg/mL (≈ 17.8 µM).

`O=C(Cn1cc(COC(Cn2ccnc2)c2ccc(Cl)cc2Cl)nn1)c1ccc(F)cc1F` (stereo unspecified): the MIC50 with Candida albicans [1] was 0.69 µg/mL (≈ 1.4 µM); in the data set with Candida albicans [2], 19.3 µg/mL (≈ 39.2 µM).

Regarding `COC(=O)/C=C/c1ccc(Cn2cc(COC(Cn3ccnc3)c3ccc(Cl)cc3Cl)nn2)cc1` (stereo unspecified), the MIC50 amounted to 16.5 µg/mL (≈ 32.2 µM) in the data set on Candida albicans [1] and 17.8 µg/mL (≈ 34.8 µM) in the data set with Candida albicans [2].

On to `O=C(Cn1cc(COC(Cn2ccnc2)c2ccc(Cl)cc2Cl)nn1)c1ccc(Br)cc1` (stereo unspecified), for which the results for the MIC50 in the data set on Candida albicans [1] and in the data set with Candida albicans [2] were 0.51 µg/mL (≈ 0.953 µM) and 9.83 µg/mL (≈ 18.4 µM), respectively.

As for `ClCCn1cc(COC(Cn2ccnc2)c2ccc(Cl)cc2Cl)nn1` (stereo unspecified), the MIC50 in the data set with Candida albicans [1] was 1.2 µg/mL (≈ 2.99 µM); with Candida albicans [2], 14.1 µg/mL (≈ 35.3 µM).

With `O=C(Cn1cc(COC(Cn2ccnc2)c2ccc(Cl)cc2Cl)nn1)c1ccc(Cl)cc1Cl` (stereo unspecified), the MIC50 stood at 8.72 µg/mL (≈ 16.6 µM) in the data set with Candida albicans [1] and 19.9 µg/mL (≈ 37.9 µM) in the data set on Candida albicans [2].

Consider `COC(=O)Cn1cc(COC(Cn2ccnc2)c2ccc(Cl)cc2Cl)nn1` (stereo unspecified), for which the MIC50 in the data set with Candida albicans [1] was 1.62 µg/mL (≈ 3.95 µM); in the data set on Candida albicans [2] it was above 200 µg/mL.

On to `OC(Cn1cncn1)(Cn1cncn1)c1ccc(F)cc1F` [FLUCONAZOLE], for which the figures for the MIC50 in the data set on Candida albicans [1] and with Candida albicans [2] were 1.52 µg/mL (≈ 4.96 µM) and above 200 µg/mL, respectively. Also, the outcome with Candida albicans [3], in the data set on Candida albicans [4], with Candida albicans [6], in the data set with Cell membrane [7], in the data set with Candida albicans [8] and in the data set on Candida albicans [9] was Active. Further, the result in the data set on Candida albicans [10] and in the data set on Candida albicans [11] was Active. Also, the Activity entry in the data set with Cell membrane [5] is on record as “Active; Small Amount Of Red Fluorescence Observed”; in the data set with 16HBE14o-, “Non-toxic”.

For the compound `Clc1ccc(Cn2cc(COC(Cn3ccnc3)c3ccc(Cl)cc3Cl)nn2)cc1` (stereo unspecified), the MIC50 in the data set on Candida albicans [1] turned out to be 1.78 µg/mL (≈ 3.85 µM); with Candida albicans [2], 11 µg/mL (≈ 23.7 µM).

Turning to `Fc1ccc(Cn2cc(COC(Cn3ccnc3)c3ccc(Cl)cc3Cl)nn2)cc1F` (stereo unspecified), the figures for the MIC50 with Candida albicans [1] and with Candida albicans [2] were 11.4 µg/mL (≈ 24.7 µM) and 21.4 µg/mL (≈ 46 µM), respectively.

Regarding `O=C(Cn1cc(COC(Cn2ccnc2)c2ccc(Cl)cc2Cl)nn1)c1ccccc1Cl` (stereo unspecified), the MIC50 with Candida albicans [1] came to 4.71 µg/mL (≈ 9.6 µM); in the data set with Candida albicans [2] it was 24.1 µg/mL (≈ 49 µM).

As for `CC(=O)Cn1cc(COC(Cn2ccnc2)c2ccc(Cl)cc2Cl)nn1` (stereo unspecified), the MIC50 in the data set with Candida albicans [1] is 90.8 µg/mL (≈ 230 µM); in the data set with Candida albicans [2] it was above 200 µg/mL.

On to `C=CCn1cc(COC(Cn2ccnc2)c2ccc(Cl)cc2Cl)nn1` (stereo unspecified), for which the MIC50 in the data set on Candida albicans [1] is 29.4 µg/mL (≈ 77.8 µM); with Candida albicans [2] it was 77.9 µg/mL (≈ 206 µM).

In the case of `COc1ccc(C(=O)Cn2cc(COC(Cn3ccnc3)c3ccc(Cl)cc3Cl)nn2)cc1OC` (stereo unspecified), the results for the MIC50 in the data set with Candida albicans [1] and in the data set with Candida albicans [2] were 16.6 µg/mL (≈ 32.2 µM) and 58.6 µg/mL (≈ 113 µM), respectively.

Turning to `FC(F)(F)c1ccc(Cn2cc(COC(Cn3ccnc3)c3ccc(Cl)cc3Cl)nn2)cc1` (stereo unspecified), the MIC50 is 9.77 µg/mL (≈ 19.7 µM) with Candida albicans [1] and 15 µg/mL (≈ 30.1 µM) with Candida albicans [2].

In the case of `Clc1ccc(C(Cn2ccnc2)OCc2cn(Cc3ccc4ccccc4c3)nn2)c(Cl)c1` (stereo unspecified), the MIC50 was 1.57 µg/mL (≈ 3.28 µM) with Candida albicans [1] and 4.57 µg/mL (≈ 9.55 µM) in the data set on Candida albicans [2].

As for `Cc1ccc(C(=O)Cn2cc(COC(Cn3ccnc3)c3ccc(Cl)cc3Cl)nn2)cc1` (stereo unspecified), the MIC50 was 3.34 µg/mL (≈ 7.1 µM) in the data set on Candida albicans [1] and 26.2 µg/mL (≈ 55.6 µM) with Candida albicans [2].

With `Clc1ccc(C(Cn2ccnc2)OCc2cn(C/C=C/c3ccccc3)nn2)c(Cl)c1` (stereo unspecified), the MIC50 came to 1.57 µg/mL (≈ 3.46 µM) with Candida albicans [1] and 11.5 µg/mL (≈ 25.2 µM) with Candida albicans [2].

Take `O=C(Cn1cc(COC(Cn2ccnc2)c2ccc(Cl)cc2Cl)nn1)c1ccccc1` (stereo unspecified): the MIC50 with Candida albicans [1] came out at 1.61 µg/mL (≈ 3.53 µM); with Candida albicans [2] it was 23.4 µg/mL (≈ 51.3 µM).

Consider `N#Cc1ccc(Cn2cc(COC(Cn3ccnc3)c3ccc(Cl)cc3Cl)nn2)cc1` (stereo unspecified), for which the MIC50 is 26.1 µg/mL (≈ 57.6 µM) in the data set on Candida albicans [1] and 93.2 µg/mL (≈ 206 µM) with Candida albicans [2].

In the case of `O=[N+]([O-])c1ccc(Cn2cc(COC(Cn3ccnc3)c3ccc(Cl)cc3Cl)nn2)cc1` (stereo unspecified), the MIC50 in the data set on Candida albicans [1] is 21.6 µg/mL (≈ 45.6 µM); in the data set on Candida albicans [2], 72.4 µg/mL (≈ 153 µM).

For `Clc1ccc(C(Cn2ccnc2)OCc2cn(Cc3ccccc3)nn2)c(Cl)c1` (stereo unspecified), the MIC50 in the data set with Candida albicans [1] was determined as 6.63 µg/mL (≈ 15.5 µM); with Candida albicans [2], 21.5 µg/mL (≈ 50.2 µM).

As for `O=C(Cn1cc(COC(Cn2ccnc2)c2ccc(Cl)cc2Cl)nn1)c1ccc(F)cc1` (stereo unspecified), the figures for the MIC50 with Candida albicans [1] and with Candida albicans [2] were 1.17 µg/mL (≈ 2.47 µM) and 15.9 µg/mL (≈ 33.6 µM), respectively.
